Assay results: the array DNA melting data of Ke et al. (doi:10.1101/2024.01.08.574731)

Key:
[1] = folding enthalpy; higher = less favourable; fluorescence melt of hairpins on a sequencing array, two-state fit; conditions: sodium 0.088 M
Summary of the method: (§1)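 Two-state fits, bootstrapped, provided melting temperature and folding enthalpy from Cy3 fluorescence normalised to pre-quench Cy3 and to control constructs. Library hairpins with annealed Cy3 and quencher oligos were imaged on a sequenced MiSeq flow cell in 50 mM Na-HEPES pH 8.0, 25 mM NaCl, at 2.5 °C intervals up to 60 °C. Four replicates were combined with inverse-variance weighting. A 9.35 °C upward shift was applied to fitted temperatures to match UV melts.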

[2] = melting temperature; fluorescence melt of hairpins on a sequencing array, two-state fit, raised by 9.35 °C to match UV melts; conditions: sodium 0.088 M
Summary of the method: as §1

Row | Sequence | folding enthalpy [1] | Tm [2]
1 | GATCCAATATGGATC ((((((...)))))) | -38.7 kcal/mol | 51.3 °C
2 | GTACCAGGAAACTGGTGC (.(((((....))))).) | -43 kcal/mol | 51.4 °C
3 | GCCGTCGAAAGACAGGC ((((((....))).))) | -27 kcal/mol | 65.2 °C
4 | GATTAACCGAAAGGTATC (((..(((....)))))) | -12.7 kcal/mol | 27.6 °C
5 | GCGGTGGGCCGC ((((....)))) | -13.9 kcal/mol | 65.8 °C
6 | GTACTTGGAAACAAGCAC ((.((((....)))).)) | -25.8 kcal/mol | 37.8 °C
7 | GCCGTTGGAAACAACGAC (.(((((....))))).) | -16.9 kcal/mol | 46.2 °C
8 | GTGAAATCGAAAGATCAC (((..(((....)))))) | -17 kcal/mol | 32.8 °C
9 | GATCTACGTTAGATC ((((((...)))))) | -24.8 kcal/mol | 38.3 °C
10 | GTCTGGCCGAAAGGCGAC (((..(((....)))))) | -15.7 kcal/mol | 43.9 °C
11 | GATCGTGTAACGATC ((((((...)))))) | -48.1 kcal/mol | 63.5 °C
12 | GGTATTCCGAAAGGAACC (((..(((....)))))) | -12.8 kcal/mol | 29.4 °C
13 | GAGCGGGGAAACCTGCTC ((((.((....)).)))) | -30.6 kcal/mol | 57.3 °C
14 | GGGCCACGAAAGTGACCC (((.(((....))).))) | -40.5 kcal/mol | 64.4 °C
15 | GTTCTCCGAAAGGAAAAC (((.(((....))).))) | -25.2 kcal/mol | 35.5 °C
16 | GGGCCTCGAAAGAGTCCC (((.(((....))).))) | -40.7 kcal/mol | 54.2 °C
17 | GTATTAGGAAACTGATAC ((((.((....)).)))) | -21.3 kcal/mol | 34.3 °C
18 | GCAAGGCGAAAGCGTAGC ((.(.((....)).).)) | -11.6 kcal/mol | 40.5 °C
19 | GGGCACGAAAGTGCTCCC ((((((....)))..))) | -9.92 kcal/mol | 53.1 °C
20 | GATCCCGAAAGGGAATC ((((((....))).))) | -14.5 kcal/mol | 49.6 °C
21 | GATCAGATCGCTGATC ((((((....)))))) | -28.2 kcal/mol | 48.9 °C
22 | GACTAGGAAACTAGTC ((((((....)))))) | -34 kcal/mol | 50.8 °C
23 | GCAAGACGAAAGTCCTGC (((.(((....))).))) | -26.4 kcal/mol | 48.7 °C
24 | GCTTTACGAAAGTAAGC (((.(((....)))))) | -22.7 kcal/mol | 46.2 °C

Row | Sequence | folding enthalpy [1] | Tm [2]
25 | GTGCTCGGAAACGAGCGC (.(((((....))))).) | -19.4 kcal/mol | 64.5 °C
26 | GGGCTGCCGAAAGGCCCC (((..(((....)))))) | -16 kcal/mol | 46.2 °C
27 | GCCGGGCGAAAGCCGAGC ((..(((....)))..)) | -14.8 kcal/mol | 57.4 °C
28 | GTCGCTGGAAACAGTGGC (.(.(((....))).).) | -27.8 kcal/mol | 45.4 °C
29 | GCCGTCGGAAACAACGGC (((((.(....).))))) | -47.5 kcal/mol | 53.9 °C
30 | GATCTGACGGCAGATC ((((((....)))))) | -49.4 kcal/mol | 51.4 °C
31 | GCCTTAGGAAACTGAGGC ((((.((....)).)))) | -41.7 kcal/mol | 49 °C
32 | GCAGCAGGAAACTGTTGC (((.(((....))).))) | -52.3 kcal/mol | 52.1 °C
33 | GTACCGGGAAACCGATAC (((.(((....))).))) | -27.7 kcal/mol | 40 °C
34 | GTGTACGAAAGTAATCAC ((((((....)))..))) | -18.3 kcal/mol | 30.2 °C
35 | GCCGTAGCGAAAGCTGGC (((..(((....)))))) | -31.5 kcal/mol | 55.6 °C
36 | GATCTTAACTAAGATC ((((((....)))))) | -32.5 kcal/mol | 44 °C
37 | GTCAAACGAAAGTTGAC (((.(((....)))))) | -26.5 kcal/mol | 49.7 °C
38 | GGGCGGCCGAAAGGCCCC (((..(((....)))))) | -10.4 kcal/mol | 57.1 °C
39 | GATCCGTGCACGGATC ((((((....)))))) | -40.3 kcal/mol | 66.5 °C
40 | CTACGGAAACGTAG (((((....))))) | -24.9 kcal/mol | 49.4 °C
41 | GCTGGGCGAAAGCCATGC ((..(((....)))..)) | -19.2 kcal/mol | 55.1 °C
42 | GGACGCGGAAACGTGTCC ((((.((....)).)))) | -43.4 kcal/mol | 62.2 °C
43 | GATCCCCCCGGGATC ((((((...)))))) | -33.1 kcal/mol | 65.8 °C
44 | GATCGTGACTACGATC ((((((....)))))) | -43.8 kcal/mol | 61.2 °C
45 | GTTAAGGGAAACCCTAAC ((((.((....)).)))) | -14.2 kcal/mol | 30.3 °C
46 | GACCATGGAAACATGATC ((.((((....)))).)) | -23.2 kcal/mol | 35.4 °C
47 | GATCACACGGGTGATC ((((((....)))))) | -35.5 kcal/mol | 57.1 °C
48 | CGGCCGGAAACGGAACCG ((((((....)))..))) | -26.2 kcal/mol | 46 °C

Row | Sequence | folding enthalpy [1] | Tm [2]
49 | GAACAACGAAAGTTTTC (((.(((....)))))) | -11.8 kcal/mol | 28.2 °C
50 | GCTTTTTCGAAAGAAAGC (((..(((....)))))) | -17.7 kcal/mol | 34.4 °C
51 | GGCTCCTCGAAAGAGGCC (((..(((....)))))) | -14 kcal/mol | 39.5 °C
52 | GATCGCGAAAGCGGAATC ((((((....)))..))) | -10.9 kcal/mol | 34.8 °C
53 | GCCCGTTCGAAAGAAGGC (((..(((....)))))) | -12.3 kcal/mol | 33.1 °C
54 | GATCCTTGTGAGGATC ((((((....)))))) | -38 kcal/mol | 56.1 °C
55 | GATCTCCAACGAGATC ((((((....)))))) | -39.3 kcal/mol | 49.8 °C
56 | GTACACGAAAGTGACTAC ((((((....)))..))) | -15.4 kcal/mol | 37.2 °C
57 | CGCGGACAAATCCGCG ((((((....)))))) | -40.8 kcal/mol | 60.9 °C
58 | GCAGCGCGAAAGCGTAGC ((..(((....)))..)) | -15.9 kcal/mol | 56.4 °C
59 | GGCCATGGAAACACGGCC ((((.((....)).)))) | -45.4 kcal/mol | 51.7 °C
60 | GGTTGCGAAAGCACACC ((((((....))).))) | -19.7 kcal/mol | 53.4 °C
61 | GTAAGCGAAAGCTTCTAC ((((((....)))..))) | -11.2 kcal/mol | 33.6 °C
62 | GGTACTGGAAACAGTACC (((((((....))))))) | -50.7 kcal/mol | 61.5 °C
63 | GTCCCTGGAAACAGAGAC (((.(((....))).))) | -28.4 kcal/mol | 36.3 °C
64 | GTACTGAAAAGTAC (((((....))))) | -20.8 kcal/mol | 46.8 °C
65 | GCATAAACGAAAGTTTGC (((..(((....)))))) | -18.5 kcal/mol | 37.4 °C
66 | GTACTCGAAAGAGCTAC ((((((....))).))) | -16.4 kcal/mol | 35 °C
67 | GAACACGAAAGTGGTTTC ((((((....)))..))) | -14 kcal/mol | 35.5 °C
68 | GATCCTTTGTAGGATC ((((((....)))))) | -39.7 kcal/mol | 52.6 °C
69 | GATCTGTCACAGATC ((((((...)))))) | -36.2 kcal/mol | 50.6 °C
70 | GATCTGCAAGCAGATC ((((((....)))))) | -40.2 kcal/mol | 57.6 °C
71 | CGTCTACGGAAACGTACG (((..(((....)))))) | -11.6 kcal/mol | 31.5 °C
72 | GATCTGGGAAACCGGATC ((((.((....)).)))) | -44.8 kcal/mol | 49.8 °C

Row | Sequence | folding enthalpy [1] | Tm [2]
73 | GATCCCAAGTGGGATC ((((((....)))))) | -37.4 kcal/mol | 60.5 °C
74 | GGGTTCGAAAGAATGCCC ((((((....)))..))) | -21.1 kcal/mol | 35.3 °C
75 | GCCTGGCGAAAGCAAAGC ((.(.((....)).).)) | -9.2 kcal/mol | 31.6 °C
76 | GTAACTGGAAACAGTTGC (.(((((....))))).) | -26.6 kcal/mol | 47.4 °C
77 | GGCAGACGAAAGTCCGCC (((.(((....))).))) | -39.2 kcal/mol | 60.2 °C
78 | GGTGGGGGAAACTCCACC (((((.(....).))))) | -45.9 kcal/mol | 56.4 °C
79 | GTAAAAACGAAAGTTTAC (((..(((....)))))) | -11.4 kcal/mol | 27.8 °C
80 | GATCCAAGAGTGGATC ((((((....)))))) | -28.6 kcal/mol | 46 °C
81 | GACAGCGAAAGCTAGTC ((((((....))).))) | -22.6 kcal/mol | 51.2 °C
82 | GGTTGGCGAAAGCCTACC (((.(((....))).))) | -25.3 kcal/mol | 59.6 °C
83 | GATCGAGTTTCGATC ((((((...)))))) | -31.4 kcal/mol | 53 °C
84 | GCAAACGAAAGTTATGC ((((((....))).))) | -24.3 kcal/mol | 38.4 °C
85 | GCGGAACTCCGC ((((....)))) | -25.7 kcal/mol | 54.9 °C
86 | GCGGCTGACCGC ((((....)))) | -24.3 kcal/mol | 58.1 °C
87 | GTACACGAAAGTGCTTAC ((((((....)))..))) | -11.9 kcal/mol | 33.3 °C
88 | GATCAGAGGCCTGATC ((((((....)))))) | -34.6 kcal/mol | 48.5 °C
89 | GGTCTGACGAAAGTCACC (((..(((....)))))) | -10.4 kcal/mol | 27.8 °C
90 | GGTACGCCGAAAGGCACC (((..(((....)))))) | -8.21 kcal/mol | 32 °C
91 | GATCACATGGGTGATC ((((((....)))))) | -45.1 kcal/mol | 56.4 °C
92 | GGGGTCGAAAGACAACCC ((((((....)))..))) | -21.2 kcal/mol | 48.8 °C
93 | GCGGGAAACCGC ((((....)))) | -22.9 kcal/mol | 67.3 °C
